Screens as filed in PubChem.
Rows were chosen to be rich in hits. Some 3.1% of all compounds tested hit in one or more screens of this group.
KCNQ1 pot: potentiators or activators of KCNQ1 channel, primary screen, cell-based, thallium flux, high-throughput. AID 2648, 2010. B-score at 10 µM. actives 0.35% (n = 310,000). CHO-K1 KCNQ1, thallium flux FluxOR fluorescence; stronger effect = higher value;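 active = fluorescence ratio B-score, a plate-corrected score, at least three library SD, with initial intensity B-score within 5 SD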
Target sequence (P51787 whole entry, looked up): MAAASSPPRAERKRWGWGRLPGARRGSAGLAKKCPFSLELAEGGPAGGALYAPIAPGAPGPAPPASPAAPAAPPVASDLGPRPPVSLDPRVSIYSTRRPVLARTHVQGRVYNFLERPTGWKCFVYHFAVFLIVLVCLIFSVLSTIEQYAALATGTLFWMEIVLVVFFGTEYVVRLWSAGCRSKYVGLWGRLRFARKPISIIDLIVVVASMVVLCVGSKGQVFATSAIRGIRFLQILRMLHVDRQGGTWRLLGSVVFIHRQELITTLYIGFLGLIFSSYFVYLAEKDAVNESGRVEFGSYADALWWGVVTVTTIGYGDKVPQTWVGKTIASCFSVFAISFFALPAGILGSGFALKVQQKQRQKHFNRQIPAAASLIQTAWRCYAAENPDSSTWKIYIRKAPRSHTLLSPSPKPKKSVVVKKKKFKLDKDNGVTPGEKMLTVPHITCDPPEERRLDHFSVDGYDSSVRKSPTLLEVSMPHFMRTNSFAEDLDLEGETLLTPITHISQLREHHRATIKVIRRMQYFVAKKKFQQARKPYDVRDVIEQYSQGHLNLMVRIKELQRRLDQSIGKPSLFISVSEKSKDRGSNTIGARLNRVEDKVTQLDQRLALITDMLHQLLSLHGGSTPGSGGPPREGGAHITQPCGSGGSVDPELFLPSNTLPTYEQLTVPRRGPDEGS
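System: Stable KCNQ1 CHO-K1 line | Incubation: 90 min dye loading and 20 min compound exposure, both at room temperature | Measure: Ratio B score | Medium: Assay buffer for compound exposure, DMSO matched across wells | Compound dosing: Single-concentration screen | Probe or stimulus: K+/Tl+ depolarizing stimulus | Measured by: Kinetic FluxOR fluorescence, 10 s baseline plus 110 s post-stimulus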
KCNQ1 inh: inhibitors of human KCNQ1 channel, primary screen, cell-based, thallium flux, high-throughput; B-score at 10 µM; AID 2642, 2010; actives 1.3% (n = 310,000); CHO-K1 KCNQ1, FluxOR thallium flux fluorescence; stronger effect = higher value;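 active = compounds whose thallium flux B-score, printed positive for inhibition, exceeds three library SD while starting fluorescence stays within three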;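 note: channel opened by potassium depolarization with thallium stimulus after 20 min compound exposure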
KCNK9 inh: KCNK9 potassium channel inhibitors, primary screen, HEK293 cells, thallium flux; AID 488922, 2010; B-score at 10 µM; Potassium channel subfamily K member 9 (Homo sapiens), Q9NPC2; FluxOR thallium flux fluorescence; stronger effect = lower value; actives 1.2% (n = 310,000);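 active = ratio B-score over 3 SD below the library mean, with starting fluorescence within 5 SD of its mean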;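 note: negative B-score means less thallium flux so channel inhibition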
hERG protect: hERG rescue from dofetilide block, primary screen, cell-based, CHO-hERG, FluxOR thallium flux, dofetilide IC70; Voltage-gated inwardly rectifying potassium channel KCNH2 (Homo sapiens), Q12809; dofetilide IC70 present; activation (rescue from dofetilide block), less the hit threshold, % at 10 µM; actives 0.51% (n = 310,000);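 active = activation above the mean of controls blocked by dofetilide plus 5 SD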;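 note: thallium influx through hERG after potassium depolarization seen as dye fluorescence rise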
KCNK3 inh: human KCNK3 channel inhibitors, primary screen, CHO cells, FluxOR thallium flux, B-score. AID 602410, 2012. B-score at 10 µM. Potassium channel subfamily K member 3 (Homo sapiens), O14649. actives 0.84% (n = 340,000). FluxOR fluorescence; stronger effect = lower value;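 active = B-score under library mean minus 4 SD, starting fluorescence ratio at most library mean plus 5 SD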;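 note: more negative B-score means stronger inhibition of thallium flux through KCNK3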
KCNK3 inh conf: retest of human KCNK3 channel inhibitors, confirmation, CHO cells, FluxOR thallium flux, triplicate; ratio percent of control, % at 10 µM; AID 651638, 2012; FluxOR fluorescence; 0% buffer, 100% carvedilol maximal block; shares compounds with KCNK3 inh; actives 99% (n = 2,400);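 active = ratio percent of control, averaged over triplicates, above buffer control mean plus 5 SD, cut at about 64% in these data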;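 note: ratio is the fluorescence rise from min to max over baseline after thallium stimulus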
KCNK3 uninduced: thallium flux inhibition in non-induced cells, primary screen, counter-screen for KCNK3 inhibitor project, cell-based, non-induced KCNK3 line, FluxOR thallium, triplicate. shares compounds with KCNK3 inh. non-induced KCNK3 parental cells; stronger effect = lower value. thallium flux ratio (lower = more inhibition) at 10 µM. actives 40% (n = 2,400);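 active = thallium flux ratio, averaged over three wells, more than 5 SD below the buffer control mean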;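 note: host cells are CHO cells without KCNK3 induction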
Each line names hits and unclear results; the compound was inactive in the other large screens (follow-up assays come after a bar, where shown).

C(=N\N1CCN(C2c3ccccc3-c3ccccc32)CC1)/c1cccnc1	KCNK3 inh -10 | KCNK3 inh conf 85 | KCNK3 uninduced inactive
C=CCN(C(=O)Nc1ccc(OC)cc1)c1nnc(-c2ccncc2)s1	KCNK3 inh -9.5 | KCNK3 inh conf 94 | KCNK3 uninduced inactive
COCCCN(C(=S)Nc1cc(Cl)cc(Cl)c1)C(C)c1ccccn1 (stereo unspecified)	KCNQ1 inh 8, KCNK3 inh -11 | KCNK3 inh conf 123 | KCNK3 uninduced 0.16
CCC(C)NS(=O)(=O)c1ccc(S(=O)(=O)N2CCCC3(CCCCC3)C2)cc1 (stereo unspecified)	KCNK3 inh -9 | KCNK3 inh conf 118 | KCNK3 uninduced 0.14
CCOC(=O)c1cc(-c2ccco2)nc2c1c(C)nn2-c1ccccc1	KCNK3 inh -9.37 | KCNK3 inh conf 93.0 | KCNK3 uninduced inactive
Cc1cccc(-c2noc(CCCC(=O)NC3CCCCC3)n2)c1	none
COc1ccc2c(c1)c(CC(=O)NCc1cc([N+](=O)[O-])ccc1O)c(C)n2C(=O)c1ccc(Cl)cc1	KCNQ1 inh 11, KCNK3 inh -13 | KCNK3 inh conf 135 | KCNK3 uninduced 0.11
O=C(CSc1nnc(CNc2ccc(F)cc2)n1CC1CCCO1)N1CCOCC1 (stereo unspecified)	none
CCOC(=O)C1=C(C)N=c2s/c(=C/c3ccccc3)c(=O)n2C1c1ccc(OC)c(OC)c1 (stereo unspecified)	none
c1ccc(-c2nc(-c3ccco3)n3ccccc23)cc1	KCNK3 inh -9.7 | KCNK3 inh conf 116 | KCNK3 uninduced 0.15
CC1(C)CC(=O)C=C(Nc2ccc(Cl)c(Br)c2)C1	KCNK3 inh -10.4 | KCNK3 inh conf 114.0 | KCNK3 uninduced 0.148
COC1c2ccccc2C(=O)N1Cc1ccc(F)cc1 (stereo unspecified)	none
C=CCSc1nc(N(CC)CC)c2sccc2n1	KCNK3 inh -10 | KCNK3 inh conf 121 | KCNK3 uninduced inactive
Cc1cc(C)cc(OCC(=O)Nc2ccccc2N2CCCCC2)c1	KCNK3 inh -10 | KCNK3 inh conf 94 | KCNK3 uninduced inactive
O=C(N/N=C/c1ccc[nH]1)c1ccccc1O	KCNK3 inh -9 | KCNK3 inh conf 81 | KCNK3 uninduced inactive
CCOC(=O)N1CCN(c2nc3ccc(C(=O)c4ccccc4)cc3n3cnnc23)CC1	KCNK3 inh -11 | KCNK3 inh conf 83 | KCNK3 uninduced inactive
Cc1ccccc1NC(=O)c1nc(S(C)(=O)=O)ncc1Cl	none
Cc1c(CCOC(=O)C23CC4CC(CC(C)(C4)C2)C3)sc[n+]1CC(=O)c1ccccc1	none
CCOC(=O)C1(CCOc2ccccc2)CCN(Cc2ccc(O)c(OC)c2)CC1	none
COC(=O)c1c(NC(=O)COC(=O)c2ccc(Cl)nc2)sc(C)c1C	none
COc1c(C)cc(Br)cc1C(=O)Nc1ccc(Cc2ccncc2)cc1	KCNK3 inh -9.7 | KCNK3 inh conf 117 | KCNK3 uninduced inactive
COCC(=O)N1CCCC(C(=O)c2ccc3c4c(cccc24)CC3)C1 (stereo unspecified)	none
COc1ccccc1NS(=O)(=O)c1ccc(NC(=O)c2[nH]nc(OC)c2[N+](=O)[O-])cc1	none
C[C@H](CO)N1C[C@H](C)[C@@H](CN(C)Cc2ccc(Cl)c(Cl)c2)Oc2c(NS(=O)(=O)c3cccs3)cccc2C1=O	KCNK3 inh -14 (no result: KCNQ1 pot, KCNQ1 inh, KCNK9 inh, hERG protect) | KCNK3 inh conf 127 | KCNK3 uninduced 0.14
CCNc1nc(CSc2ccccc2)nc2sc(C)c(C)c12	none
COC(=O)CCC(NS(=O)(=O)OCC(Cl)(Cl)Cl)c1ccccc1 (stereo unspecified)	none
Cc1ccccc1S(=O)(=O)Oc1ccc2ccc(O)cc2c1	KCNK3 inh -10.2 | KCNK3 inh conf 97.3 | KCNK3 uninduced inactive
Cc1ccc(C)c(CSCC(=O)NCc2cccs2)c1	KCNK3 inh -11 | KCNK3 inh conf 84 | KCNK3 uninduced inactive
CSc1ccccc1C(=O)N(C)C(c1ccccc1)c1ccccc1	KCNK3 inh -9.1 | KCNK3 inh conf 108 | KCNK3 uninduced inactive
COc1ccc(Cl)cc1NC(=O)C1Cc2cc(S(=O)(=O)N3CCCC3)ccc2N1C(C)=O (stereo unspecified)	KCNK3 inh -9.4 | KCNK3 inh conf 102 | KCNK3 uninduced inactive
Cc1cc(C)n(CCc2nc(-c3ccc(F)cc3)cs2)n1	none
CCOc1ccccc1N1CCN(C(=O)c2ccccc2)CC1	none
O=C(Cc1ccccc1F)Nc1ccccc1N1CCCC1	KCNK3 inh -9.1 | KCNK3 inh conf 89 | KCNK3 uninduced inactive
O=C(c1cccs1)c1c[nH]cc1-c1ccccc1	none
O=C1CCC(C(=O)OC(C(=O)c2c[nH]c3ccccc23)c2ccccc2)=NN1 (stereo unspecified)	KCNK9 inh -8.7 | KCNK3 inh conf 111 | KCNK3 uninduced inactive
COc1ccccc1OCCn1cc(C(=O)c2ccco2)c2ccccc21	KCNK9 inh -7.4, KCNK3 inh -12 | KCNK3 inh conf 102 | KCNK3 uninduced inactive
CCOc1ccc(N(C)S(=O)(=O)c2ccc(-c3cc(C)no3)s2)cc1	none
Cc1ccnc(NCc2ccc(Br)cc2)c1	none
CSc1ccc(CNC(=O)CCn2ccc3cc(S(=O)(=O)N4CCCC4)ccc32)cc1	KCNK3 inh -9.92 | KCNK3 inh conf 118.7 | KCNK3 uninduced 0.155
Cc1ccc(/C=C/C(=O)c2cc(Br)ccc2OC(=O)c2ccco2)cc1	none
O=C(NC(=S)NC1CCCCC1)c1ccccc1	none
CCOc1ccc(N(CC(=O)Nc2cccc(F)c2)S(=O)(=O)c2c(C)noc2C)cc1	none
Cn1c(=O)[nH]c(NCCc2ccc(O)cc2)c([N+](=O)[O-])c1=O	none
CCOC(=O)/C(N=Nc1c(C)n(C)n(-c2ccccc2)c1=O)=C(/O)c1ccccc1	KCNK3 inh -8.9 | KCNK3 inh conf 109 | KCNK3 uninduced inactive
CC(=O)N(C)N1c2ccccc2CCc2ccccc21	KCNK3 inh -8.8 | KCNK3 inh conf 109 | KCNK3 uninduced inactive
